This is a sample that favours compounds with a hit; in the whole collection about 2.3% have one here.
Rpn11 block = blocks the human proteasome subunit Rpn11 | O00487 | AID 588493 | human 26S proteasome, Ub4-pepOG fluorescence polarization; 20S core pre-blocked with epoxomicin | inhibition, % at 20 µM | 360,000 tested, 0.59% active;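 active = inhibition at 20 µM, scaled to each plate's controls, above about 33%, limit read from the data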
LMPTP block = LMPTP (human) inhibition | P24666 | recombinant LMPTP-A, OMFP fluorogenic substrate, fluorescence intensity | inhibition, % at 20 µM | 360,000 tested, 0.22% active;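 active = compounds that cut the enzyme signal by at least half of the control window in the single-dose screen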;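 also: plate controls were DMSO wells with enzyme plus substrate for no effect and substrate without enzyme for full effect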
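Assay system: LMPTP-A enzyme. Input: 0.625 nM LMPTP-A final. Probe or stimulus: 400 µM OMFP. Compound dosing: single 20 µM dose. Schedule: 50 min dark incubation at room temperature. Detection: fluorescence intensity of OMFP turnover product. Read-out: percent inhibition versus substrate-only and uninhibited controls. Benchmarks: no-enzyme low control, uninhibited high control.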
Scp-1 inhibitor = Scp-1 (human) phosphatase inhibition. inhibition, % at 20 µM. Recombinant Scp1, phosphopeptide, malachite green phosphate absorbance. AID 493091. Q9GZU7. 340,000 tested, 0.88% active;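 active = inhibition above about 50% at 20 µM, limit read from the data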;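 also: plate controls were DMSO wells with enzyme for no effect and wells lacking enzyme for full effect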
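Test system: SCP-1 catalytic domain; Buffer or medium: Acidic Tris acetate buffer with magnesium and detergent; Also added: Phosphorylated 17-residue peptide substrate; Compound: single 20 µM dose, 1% DMSO; Schedule: enzyme reaction 45 min at room temperature, colour 5 min, stabilisation 30 min; Signal: Phosphate-binding colour reagent, absorbance read at 630 nm.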
SUMO1-SIM PPI = modulators of human SUMO1-mediated protein-protein interactions; AID 602429; 360,000 tested, 0.33% active; inhibition, % at 20 µM; P63165; SUMO1 binding to a labelled peptide, TR-FRET, 1 h; in the data active = inhibition above about 37%
DNMT1 inh = DNMT1 (human) enzyme inhibition; DNMT1 molecular beacon, Hinp1I cleavage, fluorescence; inhibition (reported as % activation of signal), % at 10 µM; 360,000 tested, 0.83% active; AID 588458; in the data active = inhibition above about 50%
STEP block = STEP (human) phosphatase inhibition; recombinant STEP, OMFP fluorogenic substrate, fluorescence; inhibition, % at 20 µM; 360,000 tested, 0.25% active; AID 588621;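 active = inhibition at 20 µM, scaled per plate between control wells, above about 37%, limit read from the data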;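 also: 0% = DMSO with enzyme and substrate and 100% = substrate only without enzyme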
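System: STEP phosphatase, cell-free reaction; Buffer or medium: Bis-Tris pH 6.0 buffer with DTT, detergent; Incubation: 20 min at room temperature, dark; Measured by: fluorescence, 480/540 nm.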
Rpn11 confirm = Rpn11 inhibition confirmation, single concentration. shares compounds with Rpn11 block. purified human 26S proteasome, Ub4-pepOG fluorescence polarization; proteasome pretreated with epoxomicin. inhibition, % at 20 µM. 1,900 tested, 29% active
MMP-2 inh = blocks human MMP-2, flagging nonselective RPN11 hits | shares compounds with Rpn11 block | recombinant MMP-2, FRET peptide cleavage fluorescence | inhibition, % at 20 µM | 1,900 tested, 4% active;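 also: human MMP-2 activated beforehand with APMA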
Thrombin FP = blocks bovine thrombin, flagging nonselective RPN11 hits; shares compounds with Rpn11 block; bovine thrombin cleavage of Ub4-pepOG, fluorescence polarization; inhibition, % at 20 µM; 1,900 tested, 13% active; AID 602333;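 active = mean inhibition at least 40% at 20 µM, or signal 3 deviations below plate average, so some actives read negative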;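 also: plate controls were thrombin with DMSO for no effect and buffer wells lacking thrombin for full effect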
Starred values were filed as active, the others as inactive; ! = not active in a repeat. Rule as the data show it, unless noted: active = inhibition above about 40%; inactive = the rest.

Screening CCCCCCCCCCCCCCCC[N+](C)(C)Cc1ccc(F)cc1 returned Rpn11 block 63*, LMPTP block 2, Scp-1 inhibitor 21, SUMO1-SIM PPI -68, DNMT1 inh -55, STEP block 5, Rpn11 confirm 88*, MMP-2 inh -23 and Thrombin FP 4.
COc1ccc2c(c1)c(C(=O)N/N=C/c1ccc(O)c(O)c1)c(C)n2C was read as Rpn11 block -9, LMPTP block -2, Scp-1 inhibitor 6, SUMO1-SIM PPI 0, DNMT1 inh 14 and STEP block -1.
For COc1ccc2c(C)cc(SCC#N)nc2c1 the results were Rpn11 block 41*, LMPTP block 1, Scp-1 inhibitor -4, SUMO1-SIM PPI 4, DNMT1 inh -5, STEP block -1, Rpn11 confirm 37, MMP-2 inh -64 and Thrombin FP 19.
`CN1C(=O)C(=O)/C(=C(/O)c2ccccc2)C1c1ccc([N+](=O)[O-])cc1` (centres undefined) gave Rpn11 block -5, LMPTP block -1, Scp-1 inhibitor -8, SUMO1-SIM PPI -11, DNMT1 inh -1 and STEP block 2.
Cc1ccc(NC(=O)C2CCN(S(=O)(=O)c3ccc4c(c3)NC(=O)C(C)S4)CC2)cc1Cl (centres undefined) was read as Rpn11 block 42*, LMPTP block 3, Scp-1 inhibitor -11, SUMO1-SIM PPI 2, DNMT1 inh -13, STEP block -2, Rpn11 confirm 44*, MMP-2 inh 1 and Thrombin FP 35.
Screening NC1=NC[C@@H](CC2CCCCC2)N1CCc1cc(C(F)(F)F)cc(C(F)(F)F)c1 returned Rpn11 block 72*, LMPTP block -1, Scp-1 inhibitor 16, SUMO1-SIM PPI -84, DNMT1 inh 62*, STEP block 4, Rpn11 confirm 9, MMP-2 inh -6 and Thrombin FP -22.
CC1=CC(=C(C#N)C#N)c2ccccc2N1C was read as Rpn11 block 43*, LMPTP block 1, Scp-1 inhibitor -7, SUMO1-SIM PPI -8, DNMT1 inh 13, STEP block 1, Rpn11 confirm 125*, MMP-2 inh -10 and Thrombin FP 56*.
Screening CCOc1ccc(CCNC(=O)c2nnn(CC(=O)Nc3ccc(C)cc3)c2N)cc1OCC returned Rpn11 block 84*, LMPTP block -2, Scp-1 inhibitor -1, SUMO1-SIM PPI 3, DNMT1 inh 5, STEP block -1, Rpn11 confirm 87*, MMP-2 inh -6 and Thrombin FP 2.
For CCN=c1scc(-c2ccc3c(c2)NC(=O)CO3)n1N=C1CCCC1 the results were Rpn11 block 44*!, LMPTP block 19, Scp-1 inhibitor 5, SUMO1-SIM PPI 1, DNMT1 inh -10, STEP block -4, Rpn11 confirm 18, MMP-2 inh -37 and Thrombin FP 20.
`COc1cccc(/C=N/NC(=O)CC2C(=O)NN=C2C)c1OC` (centres undefined) gave Rpn11 block -3, LMPTP block -1, Scp-1 inhibitor 3, SUMO1-SIM PPI 2, DNMT1 inh 3 and STEP block 0.
Cc1cc(/C=C2\Cc3ccccc3C2=O)c(C)n1-c1ccccc1 was read as Rpn11 block 56*, LMPTP block 2, Scp-1 inhibitor -2, SUMO1-SIM PPI -12, DNMT1 inh 4, STEP block 6, Rpn11 confirm 124*, MMP-2 inh 1 and Thrombin FP 105*.
For COc1cccc(C2C(C#N)=C(N)Oc3cc(C)n(Cc4ccco4)c(=O)c32)c1 (centres undefined) the results were Rpn11 block 34, LMPTP block 0, Scp-1 inhibitor -15, SUMO1-SIM PPI 19, DNMT1 inh 42 and STEP block 2.
Screening NS(=O)(=O)c1ccc(NS(=O)(=O)c2ccc(NC(=O)C3CC3)cc2)cc1 returned Rpn11 block -7, LMPTP block -2, Scp-1 inhibitor -5, SUMO1-SIM PPI 3, DNMT1 inh 0 and STEP block -3.
NN(Cc1ccccc1)C(=S)Nc1ccc(Cl)c(Cl)c1 was read as Rpn11 block 3, LMPTP block 4, Scp-1 inhibitor -10, SUMO1-SIM PPI 5, DNMT1 inh 1 and STEP block 1.
Screening O=C(CSc1nc(C2CC2)nc2c1cnn2-c1ccccc1)Nc1c[nH]c(=O)[nH]c1=O returned Rpn11 block -13, LMPTP block 9, Scp-1 inhibitor 13, SUMO1-SIM PPI 8, DNMT1 inh 27 and STEP block 6.
`N#Cc1ccc(-c2cccnc2)nc1SCC(=O)Nc1sc2c(c1C#N)CCC2` gave Rpn11 block 48*, LMPTP block 21, Scp-1 inhibitor 9, SUMO1-SIM PPI 11, DNMT1 inh 7, STEP block 0, Rpn11 confirm 26, MMP-2 inh 9 and Thrombin FP 20.
Screening S=c1[nH]ncn1/N=C/c1cccs1 returned Rpn11 block -1, LMPTP block -1, Scp-1 inhibitor 1, SUMO1-SIM PPI -7, DNMT1 inh 2 and STEP block 0.
Screening COc1ccc2nc(SCC(=O)NC3CCCC3)c(C)cc2c1 returned Rpn11 block 6, LMPTP block 2, Scp-1 inhibitor 1, SUMO1-SIM PPI 1, DNMT1 inh -3 and STEP block 2.
Screening CC1=CC(C)(C)N(C(=O)c2ccccc2)c2ccccc21 returned Rpn11 block -1, LMPTP block 0, Scp-1 inhibitor -14, SUMO1-SIM PPI -6, DNMT1 inh -3 and STEP block 3.
`CCn1cc(C(=O)O)c(=O)c2cnc(N3CCN(C(=S)NC(=O)c4ccc(F)c(F)c4)CC3)nc21` gave Rpn11 block 0, LMPTP block 43, Scp-1 inhibitor 19, SUMO1-SIM PPI 19, DNMT1 inh 1 and STEP block 4.
CCOc1ccccc1CNC(=O)C1CCCN(c2nnc(C)c3c(C)n(-c4ccccc4)nc23)C1 (centres undefined) was read as Rpn11 block 41*, LMPTP block 6, Scp-1 inhibitor 6, SUMO1-SIM PPI 47*, DNMT1 inh 2, STEP block -2, Rpn11 confirm 25, MMP-2 inh -29 and Thrombin FP 2.
